The nature of series [1]: Permeability across human Caco-2 cells. For orientation: Passage across Caco-2 layers is used to estimate intestinal permeability.
Series [2] in a line: Fraction unbound in rat serum at 10 uM.
Series [3] has as its target T1, Solute carrier family 2, facilitated glucose transporter member 4 (Homo sapiens) (UniProt P14672).
T1 sequence (whole entry): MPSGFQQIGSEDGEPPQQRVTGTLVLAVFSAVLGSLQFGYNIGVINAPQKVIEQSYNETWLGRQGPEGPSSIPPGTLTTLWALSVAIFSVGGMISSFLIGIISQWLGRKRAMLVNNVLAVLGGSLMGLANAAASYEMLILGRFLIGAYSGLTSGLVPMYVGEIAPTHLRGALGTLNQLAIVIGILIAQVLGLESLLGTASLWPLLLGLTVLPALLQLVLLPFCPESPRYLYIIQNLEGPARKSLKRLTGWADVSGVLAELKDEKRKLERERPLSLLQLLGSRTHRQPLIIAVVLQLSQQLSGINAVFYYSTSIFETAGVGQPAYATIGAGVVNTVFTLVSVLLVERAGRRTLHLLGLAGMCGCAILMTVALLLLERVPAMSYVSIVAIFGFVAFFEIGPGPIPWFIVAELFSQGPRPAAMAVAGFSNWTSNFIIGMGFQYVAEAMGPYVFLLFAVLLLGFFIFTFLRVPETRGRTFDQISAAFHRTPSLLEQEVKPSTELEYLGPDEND
To be noted: 20 uM.

For series [4], the target named is T2, Solute carrier family 2, facilitated glucose transporter member 1 (Homo sapiens) (UniProt P11166).
T2 sequence (whole entry): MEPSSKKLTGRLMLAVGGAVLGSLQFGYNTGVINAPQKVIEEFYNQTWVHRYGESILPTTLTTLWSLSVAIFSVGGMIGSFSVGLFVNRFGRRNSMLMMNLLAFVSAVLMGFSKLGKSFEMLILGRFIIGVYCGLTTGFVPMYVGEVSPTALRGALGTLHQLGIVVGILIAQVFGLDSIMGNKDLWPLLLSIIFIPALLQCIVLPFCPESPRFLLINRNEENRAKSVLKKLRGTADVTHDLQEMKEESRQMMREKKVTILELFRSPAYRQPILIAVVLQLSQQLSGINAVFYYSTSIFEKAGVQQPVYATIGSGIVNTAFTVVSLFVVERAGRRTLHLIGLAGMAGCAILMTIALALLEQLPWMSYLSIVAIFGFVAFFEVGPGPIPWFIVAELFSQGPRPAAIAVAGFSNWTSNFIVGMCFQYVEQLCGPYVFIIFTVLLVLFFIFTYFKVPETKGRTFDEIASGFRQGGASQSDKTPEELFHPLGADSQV
The settings on record: 20 uM.

Series [5] in a line: Clearance in rat at 1 mg/kg, po after 1.7 hrs. To be noted: in vivo.
A short description of series [6]: Elimination half life in intra arterially dosed dog. The settings on record: in vivo.
For series [7], the target named is T3, Sodium/glucose cotransporter 2 (Rattus norvegicus, UniProt P53792).
T3 sequence (P53792 whole entry): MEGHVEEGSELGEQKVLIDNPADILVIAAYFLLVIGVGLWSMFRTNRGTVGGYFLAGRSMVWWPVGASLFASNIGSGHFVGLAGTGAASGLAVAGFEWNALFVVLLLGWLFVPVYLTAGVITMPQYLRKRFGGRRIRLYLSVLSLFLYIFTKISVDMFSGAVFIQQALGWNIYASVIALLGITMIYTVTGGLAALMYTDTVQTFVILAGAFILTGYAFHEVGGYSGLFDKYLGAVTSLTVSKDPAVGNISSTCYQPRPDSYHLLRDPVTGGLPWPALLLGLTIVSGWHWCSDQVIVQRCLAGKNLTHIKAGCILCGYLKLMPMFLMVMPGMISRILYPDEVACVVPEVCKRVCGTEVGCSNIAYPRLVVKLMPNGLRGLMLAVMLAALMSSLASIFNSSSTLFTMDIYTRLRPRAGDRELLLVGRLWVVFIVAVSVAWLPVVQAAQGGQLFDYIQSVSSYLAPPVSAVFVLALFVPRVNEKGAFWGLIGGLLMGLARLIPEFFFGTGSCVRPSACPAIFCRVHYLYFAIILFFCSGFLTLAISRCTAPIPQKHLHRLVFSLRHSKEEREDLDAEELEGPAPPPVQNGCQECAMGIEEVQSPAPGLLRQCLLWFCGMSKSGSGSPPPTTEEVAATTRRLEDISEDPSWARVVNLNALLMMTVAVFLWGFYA
Put plainly: Inhibition of rat SGLT2 expressed in CHO cells assessed as inhibition of [14C]AMG accumulation.

Series [8] in a line: Elimination half life in intra arterially dosed rat. To be noted: in vivo.
Series [9] can be described thus: Volume of distribution at steady state in rat. The settings on record: in vivo.
A short description of series [10]: Fraction unbound in human serum at 10 uM.
A short description of series [11]: Elimination half life in intra arterially dosed monkey. To be noted: rhesus monkey, in vivo.
The nature of series [12]: Oral bioavailability in rat. To be noted: in vivo.
Another series can be described thus: in vivo. The settings on record: rat, po, 1 mg/kg.
Series [13] addresses T4, Sodium/glucose cotransporter 2 (Homo sapiens, UniProt P31639).
T4 sequence (P31639 whole entry): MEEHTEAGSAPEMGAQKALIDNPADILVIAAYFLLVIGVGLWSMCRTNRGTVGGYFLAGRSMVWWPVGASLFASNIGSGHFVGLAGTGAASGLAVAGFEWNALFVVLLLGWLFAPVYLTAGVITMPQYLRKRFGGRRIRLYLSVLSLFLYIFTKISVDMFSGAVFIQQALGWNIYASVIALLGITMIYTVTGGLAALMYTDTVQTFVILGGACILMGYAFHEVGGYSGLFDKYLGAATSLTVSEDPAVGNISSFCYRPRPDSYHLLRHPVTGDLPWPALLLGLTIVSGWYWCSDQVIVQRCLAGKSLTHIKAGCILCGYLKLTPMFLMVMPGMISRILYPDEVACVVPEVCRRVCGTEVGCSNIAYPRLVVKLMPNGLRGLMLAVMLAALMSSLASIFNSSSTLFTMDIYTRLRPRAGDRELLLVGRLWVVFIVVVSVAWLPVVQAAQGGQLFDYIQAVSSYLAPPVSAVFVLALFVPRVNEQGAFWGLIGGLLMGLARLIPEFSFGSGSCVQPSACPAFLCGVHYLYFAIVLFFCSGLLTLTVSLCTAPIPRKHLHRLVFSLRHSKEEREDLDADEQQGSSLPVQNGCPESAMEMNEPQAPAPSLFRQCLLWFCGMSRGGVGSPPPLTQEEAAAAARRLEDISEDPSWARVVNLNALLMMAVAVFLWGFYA
Put plainly: Inhibition of human SGLT2 expressed in CHO cells assessed as inhibition of [14C]AMG accumulation. In kind it is cell-based. The essentials: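 Radiolabeled α-methyl-D-glucopyranoside accumulation in Chinese hamster ovary cells stably expressing human or rat SGLT2. EC50 is taken as inhibition of that uptake. The assay was run in protein-free buffer, and n is given per value.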

This is an account of results in ChEMBL document CHEMBL1142359 (J Med Chem, 2008).

A word on the Papp: it is the rate of passage across a membrane or cell layer, normalised by area and donor concentration. Broadly, the fraction unbound is free concentration divided by total concentration. As usually defined, the inhibition is the percentage by which the read-out fell short of the control. One may read the CL/F as clearance divided by bioavailability, as obtained after extravascular dosing. For orientation: half-life means how long it takes for the measured level to halve. By EC50 is commonly meant the midpoint of the concentration-response curve. As a reminder, the Vd is the apparent volume that relates the amount in the body to the concentration in plasma or blood. As a reminder, the bioavailability is the share of a dose that reaches the circulation, judged against a reference dose that is usually intravenous. Broadly, the Cmax is the peak of the concentration-time curve. In the case of `CCOc1ccc(Cc2cc([C@@H]3O[C@H](CO)[C@@H](O)[C@H](O)[C@H]3O)ccc2Cl)cc1` [DAPAGLIFLOZIN], the apparent permeability coefficient (Papp) in series [1] was greater than 15 ×10⁻⁶ cm/s. For the same compound, the results for the fraction unbound at 10 µM in series [2] and in series [10] were 0.03 and 0.04, respectively. In addition, the inhibition in series [3] and in series [4] was 8% in each case. Also, in series [5], the CL/F at 1.7 h is 4.8 mL/min/kg. Besides, the half-life is 7.4 h in series [6], 4.6 h in series [8] and 3 h in series [11]. In addition, in [7], the concentration giving a half-maximal response (EC50) stood at 3 nM. The Vd in series [9] amounted to 1.6 L/kg. The bioavailability in [12] amounted to 84%. The compound further gave a Cmax at 1.7 h in “in vivo” of 600 ng/mL.

Regarding `COc1ccc(Cc2ccccc2O[C@@H]2O[C@H](CO)[C@@H](O)[C@H](O)[C@H]2O)cc1` [SERGLIFLOZIN A], in series [13], the EC50 stood at 9.2 nM.

Turning to `Cc1cc(O)c(C(=O)CCc2ccc3occc3c2)c(O[C@@H]2O[C@H](CO)[C@@H](O)[C@H](O)[C@H]2O)c1`, the EC50 in [13] worked out at 6.6 nM.

As for `CCNC(=O)c1c(O)c(Cc2ccc(OC)cc2)cc([C@@H]2O[C@H](CO)[C@@H](O)[C@H](O)[C@H]2O)c1O`, the EC50 in series [13] was found to be 1300 nM.
